7 compounds from ChEMBL document CHEMBL4706730, “A Set of Highly Sensitive Sirtuin Fluorescence Probes for Screening Small-Molecular Sirtuin Defatty-Acylase Inhibitors” (ACS Med Chem Lett, 2021) can be followed below.

Calls of active or inactive are those of the source. No cut-off for these calls is given here. Numbered stars: 1 amine (or outer) side, 2 acyl side, 3 side chain; on linkers, the order of the positions; unused ones are H or OH. Square brackets hold non-standard residues; d marks the D form. Peptide text beside a SMILES is read from it. * marks the point of attachment. X1 = O=C(O)c1cc(NC(=S)*)ccc1-c1c2ccc(=O)cc-2oc2cc(O)ccc12; X2 = CN(CCC(=O)*)c1ccc(/N=N/c2ccc([N+](=O)[O-])cc2)cc1; Achc(trans-4) = O=C([C@H]1CC[C@H](N[*:1])CC1)[*:2]; X5 = O=C(Cc1ccc(/N=N/c2ccc(O)cc2)cc1)*

Test [1] deals with T1, NAD-dependent protein deacetylase sirtuin-1 (Homo sapiens) (UniProt Q96EB6).
T1 sequence (whole entry): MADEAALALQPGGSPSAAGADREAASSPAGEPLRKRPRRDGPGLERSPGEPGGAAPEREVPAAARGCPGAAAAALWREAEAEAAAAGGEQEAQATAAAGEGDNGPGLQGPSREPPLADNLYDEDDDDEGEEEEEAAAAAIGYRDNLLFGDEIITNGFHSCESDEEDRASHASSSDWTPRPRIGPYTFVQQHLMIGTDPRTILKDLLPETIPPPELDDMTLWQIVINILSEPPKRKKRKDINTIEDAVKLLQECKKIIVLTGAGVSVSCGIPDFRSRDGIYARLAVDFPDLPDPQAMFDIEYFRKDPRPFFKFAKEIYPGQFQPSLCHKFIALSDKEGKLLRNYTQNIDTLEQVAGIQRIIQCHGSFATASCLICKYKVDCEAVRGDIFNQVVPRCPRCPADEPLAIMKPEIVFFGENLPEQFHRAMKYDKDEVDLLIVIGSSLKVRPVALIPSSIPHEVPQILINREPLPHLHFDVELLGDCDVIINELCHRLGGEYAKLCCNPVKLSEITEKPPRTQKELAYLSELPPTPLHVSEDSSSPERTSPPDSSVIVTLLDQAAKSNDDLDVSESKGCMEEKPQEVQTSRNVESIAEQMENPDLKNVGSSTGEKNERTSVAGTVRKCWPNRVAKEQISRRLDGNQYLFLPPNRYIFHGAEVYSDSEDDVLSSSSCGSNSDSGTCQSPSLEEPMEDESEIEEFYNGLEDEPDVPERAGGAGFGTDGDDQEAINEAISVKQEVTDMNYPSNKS
Nature of the test: Binding affinity to SIRT1 (unknown origin) assessed as increase in fluorescence intensity at 2.5 uM measured at 5 mins interval for 1 hr in presence of NAD+ by fluorometric method relative to control. In a few lines:
(§1)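 Each FITC/quencher FRET peptide probe was incubated with recombinant SIRT1–7 in 96-well half-area plates at 37 °C for 1 h. The fluorescence increase is reported as a fold change, SIRT(+) signal over SIRT(−) signal, after 1 h.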

Test [2] has as its target T2, NAD-dependent protein deacetylase sirtuin-2 (Homo sapiens) (UniProt Q8IXJ6).
T2 sequence (whole entry): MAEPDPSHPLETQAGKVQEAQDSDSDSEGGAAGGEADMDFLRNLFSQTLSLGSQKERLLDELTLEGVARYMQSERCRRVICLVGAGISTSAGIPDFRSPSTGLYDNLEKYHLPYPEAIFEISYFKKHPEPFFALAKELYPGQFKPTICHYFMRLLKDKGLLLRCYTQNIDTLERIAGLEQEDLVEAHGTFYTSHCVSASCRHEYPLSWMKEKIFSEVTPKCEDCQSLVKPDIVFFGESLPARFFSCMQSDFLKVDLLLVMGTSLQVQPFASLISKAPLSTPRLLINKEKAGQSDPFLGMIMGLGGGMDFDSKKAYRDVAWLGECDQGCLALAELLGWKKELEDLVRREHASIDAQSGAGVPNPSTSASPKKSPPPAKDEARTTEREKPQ
Nature of the test: Binding affinity to SIRT2 (unknown origin) assessed as increase in fluorescence intensity at 2.5 uM measured at 5 mins interval for 1 hr in presence of NAD+ by fluorometric method relative to control. The essentials:
as §1

For test [3], the target named is T3, NAD-dependent protein deacetylase sirtuin-3, mitochondrial (Homo sapiens) (UniProt Q9NTG7).
T3 sequence (whole entry): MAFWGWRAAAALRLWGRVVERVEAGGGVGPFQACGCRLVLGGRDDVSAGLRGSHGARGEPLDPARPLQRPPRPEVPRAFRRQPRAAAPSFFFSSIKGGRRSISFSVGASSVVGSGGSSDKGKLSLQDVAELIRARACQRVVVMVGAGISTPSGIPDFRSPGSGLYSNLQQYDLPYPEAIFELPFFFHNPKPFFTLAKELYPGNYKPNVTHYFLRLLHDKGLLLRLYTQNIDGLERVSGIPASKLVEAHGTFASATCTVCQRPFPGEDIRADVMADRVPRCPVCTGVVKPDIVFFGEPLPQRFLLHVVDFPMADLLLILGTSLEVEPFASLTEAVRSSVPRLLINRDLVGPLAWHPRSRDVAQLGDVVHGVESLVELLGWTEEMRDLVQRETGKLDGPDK
Nature of the test: Binding affinity to SIRT3 (unknown origin) assessed as increase in fluorescence intensity at 2.5 uM measured at 5 mins interval for 1 hr in presence of NAD+ by fluorometric method relative to control. The essentials:
as §1

Test [4] has as its target T4, NAD-dependent protein lipoamidase sirtuin-4, mitochondrial (Homo sapiens) (UniProt Q9Y6E7).
T4 sequence (whole entry): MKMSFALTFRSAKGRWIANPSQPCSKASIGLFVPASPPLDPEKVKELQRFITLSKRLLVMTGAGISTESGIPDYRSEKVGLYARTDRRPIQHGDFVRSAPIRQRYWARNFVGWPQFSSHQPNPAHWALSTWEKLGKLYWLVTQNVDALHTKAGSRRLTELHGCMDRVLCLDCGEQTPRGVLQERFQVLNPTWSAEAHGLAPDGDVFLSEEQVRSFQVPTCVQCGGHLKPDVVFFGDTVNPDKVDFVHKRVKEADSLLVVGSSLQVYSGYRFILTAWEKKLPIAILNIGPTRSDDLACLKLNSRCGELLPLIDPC
Nature of the test: Binding affinity to SIRT4 (unknown origin) assessed as increase in fluorescence intensity at 2.5 uM measured at 5 mins interval for 1 hr in presence of NAD+ by fluorometric method relative to control. The essentials: as §1

Test [5] addresses NAD-dependent protein deacylase sirtuin-5, mitochondrial (Homo sapiens) (UniProt Q9NXA8). Nature of the test: Binding affinity to SIRT5 (unknown origin) assessed as increase in fluorescence intensity at 2.5 uM measured at 5 mins interval for 1 hr in presence of NAD+ by fluorometric method relative to control. In a few lines:
as §1

The target in test [6] is NAD-dependent protein deacylase sirtuin-6 (Homo sapiens) (UniProt Q8N6T7). Nature of the test: Binding affinity to SIRT6 (unknown origin) assessed as increase in fluorescence intensity at 2.5 uM measured at 5 mins interval for 1 hr in presence of NAD+ by fluorometric method relative to control. The essentials:
as §1

Test [7] addresses T5, NAD-dependent protein deacetylase sirtuin-7 (Homo sapiens) (UniProt Q9NRC8).
T5 sequence (whole entry): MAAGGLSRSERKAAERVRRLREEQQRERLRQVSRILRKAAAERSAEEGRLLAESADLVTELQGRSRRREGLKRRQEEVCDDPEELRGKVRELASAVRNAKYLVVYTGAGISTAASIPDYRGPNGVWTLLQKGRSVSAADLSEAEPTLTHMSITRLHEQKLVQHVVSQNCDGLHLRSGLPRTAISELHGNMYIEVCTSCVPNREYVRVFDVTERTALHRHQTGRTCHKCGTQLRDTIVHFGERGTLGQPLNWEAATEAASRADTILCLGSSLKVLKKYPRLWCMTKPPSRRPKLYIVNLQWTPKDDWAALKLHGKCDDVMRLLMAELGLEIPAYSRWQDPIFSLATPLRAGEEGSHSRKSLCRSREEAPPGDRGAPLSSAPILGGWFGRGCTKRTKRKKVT
Nature of the test: Binding affinity to SIRT7 (unknown origin) assessed as increase in fluorescence intensity at 2.5 uM measured at 5 mins interval for 1 hr in presence of NAD+ by fluorometric method relative to control. In a few lines: as §1

The target in test [8] is T2, NAD-dependent protein deacetylase sirtuin-2 (Homo sapiens). Nature of the test: Inhibition of 5-(3-((1r,4r)-4-((5S,8S,11S,14S,17S,20S,29S)-11-((1H-imidazol-4-yl)methyl)-1,33-diamino-5-carbamoyl-17-(4-(4-(4-((4-(dimethylamino)phenyl)diazenyl)phenyl)butanamido)butyl)-8,14-bis(3-guanidinopropyl)-20-methyl-7,10,13,16,19,22,25,28-octaoxo-6,9,12,15,18,21,24,27-octaazatritriacontan-29-ylcarbamoyl)cyclohexyl)thioureido)-2-(6-hydroxy-3-oxo-3H-xanthen-9-yl)benzoic acid binding to SIRT2 (unknown origin) at 10 uM measured after 2 hrs in presence of NAD+ by fluorometric method relative to control. In a few lines:
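In the primary library screen, 384-well plates held SIRT2 with the Dabcyl-BH/H4K16 one-step FRET probe. Each compound was tested at 10 μM with 0.5% DMSO, and inhibition was taken from the fluorescence signal.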

Test [9] deals with T6, NAD-dependent protein deacetylase sirtuin-2 (Homo sapiens, UniProt Q8IXJ6).
T6 sequence (Q8IXJ6 whole entry): T2 sequence (whole entry)
Nature of the test: Inhibition of 5-(3-((1r,4r)-4-((5S,8S,11S,14S,17S,20S,29S)-11-((1H-imidazol-4-yl)methyl)-1,33-diamino-5-carbamoyl-17-(4-(4-(4-((4-(dimethylamino)phenyl)diazenyl)phenyl)butanamido)butyl)-8,14-bis(3-guanidinopropyl)-20-methyl-7,10,13,16,19,22,25,28-octaoxo-6,9,12,15,18,21,24,27-octaazatritriacontan-29-ylcarbamoyl)cyclohexyl)thioureido)-2-(6-hydroxy-3-oxo-3H-xanthen-9-yl)benzoic acid binding to SIRT2 (unknown origin) measured after 2 hrs in presence of NAD+ by fluorometric method. The essentials:
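The second screen used the same SIRT2 one-step FRET probe conditions, validated at 2.92 nM SIRT2. Compounds were tested over a range of concentrations to check dose-dependency, and the IC50 was derived from the dose–response curve.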

In test [10] the target is T2, NAD-dependent protein deacetylase sirtuin-2 (Homo sapiens). Nature of the test: Binding affinity to SIRT2 (unknown origin) assessed as increase in fluorescence intensity measured at 5 mins interval for 1 hr in presence of NAD+ by fluorometric method.
Test [11] has the same target. Nature of the test: Binding affinity to SIRT2 (unknown origin) assessed as increase in fluorescence intensity at 2.92 to 8.75 nM measured at 5 mins interval for 4 hrs in presence of NAD+ by fluorometric method. The conditions noted are these: dose 2.92-8.75 nM.

Chain of NAD-dependent protein deacylase sirtuin-6 (Homo sapiens) (Q8N6T7 whole entry): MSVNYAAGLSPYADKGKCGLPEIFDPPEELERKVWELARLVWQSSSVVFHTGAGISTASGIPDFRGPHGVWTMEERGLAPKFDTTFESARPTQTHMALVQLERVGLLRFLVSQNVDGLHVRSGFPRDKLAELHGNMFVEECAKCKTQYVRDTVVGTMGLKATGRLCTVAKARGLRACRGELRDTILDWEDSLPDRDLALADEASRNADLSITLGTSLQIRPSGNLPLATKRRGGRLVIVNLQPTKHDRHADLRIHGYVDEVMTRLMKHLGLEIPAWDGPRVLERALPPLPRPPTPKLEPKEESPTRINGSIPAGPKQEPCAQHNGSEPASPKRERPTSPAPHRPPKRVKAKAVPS
Chain of NAD-dependent protein deacylase sirtuin-5, mitochondrial (Homo sapiens) (Q9NXA8 37-310 limits assumed): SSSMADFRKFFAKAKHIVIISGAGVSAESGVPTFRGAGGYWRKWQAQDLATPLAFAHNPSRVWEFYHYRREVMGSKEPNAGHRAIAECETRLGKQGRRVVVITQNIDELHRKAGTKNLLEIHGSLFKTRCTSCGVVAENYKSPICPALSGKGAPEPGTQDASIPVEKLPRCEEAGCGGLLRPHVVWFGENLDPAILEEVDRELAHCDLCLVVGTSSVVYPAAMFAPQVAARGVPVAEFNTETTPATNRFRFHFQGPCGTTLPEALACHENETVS

Turning to `C[C@H](NC(=O)[C@@H]1CCCN1C(=O)[C@H](C)NC(=O)[C@H]1CC[C@H](NC(=S)Nc2ccc(-c3c4ccc(=O)cc-4oc4cc(O)ccc34)c(C(=O)O)c2)CC1)C(=O)N1CCC[C@H]1C(=O)N[C@@H](CCCCNC(=O)CCN(C)c1ccc(/N=N/c2ccc([N+](=O)[O-])cc2)cc1)C(=O)N[C@@H](CCCCN)C(=O)NCC(=O)N[C@@H](CO)C(=O)N[C@@H](CCCCN)C(N)=O` (X1-[Achc(trans-4)]APAPK(X2)KGSK-NH2), the fold change (FC) in test [1] came to 5; in [2], 3.83; in [3] it was 12.3; in [4], 1.18; in test [5], 0.99; in test [6], 3.51. Moreover, the fold change (FC) in test [7] is 1.01.
On to `O=C1CCCCC1C1(O)C(=O)Nc2ccccc21` (configuration not stated), for which the inhibition in [8] is more than 35%.
Regarding `CN(CCC(=O)NCCCC[C@H](NC(=O)[C@H](Cc1ccccc1)NC(=O)[C@H](CO)NC(=O)[C@H](CCCCN)NC(=O)[C@H](CCCCN)NC(=O)[C@H]1CC[C@H](NC(=S)Nc2ccc(-c3c4ccc(=O)cc-4oc4cc(O)ccc34)c(C(=O)O)c2)CC1)C(=O)N[C@@H](CCC(=O)O)C(=O)N[C@@H](CCCNC(=N)N)C(=O)N[C@@H](CO)C(=O)N[C@@H](CO)C(N)=O)c1ccc(/N=N/c2ccc([N+](=O)[O-])cc2)cc1` (X1-[Achc(trans-4)]KKSFK(X2)ERSS-NH2), the fold change (FC) worked out at 8.86 in test [1]; 5.64 in test [2]; 26.2 in test [3]; 1.2 in [4]; 1.05 in test [5]; 3.36 in test [6]. Moreover, the fold change (FC) in test [7] is 0.99.
As for `C=C(C)Cn1c(NCCO)nc2c1c(=O)[nH]c(=O)n2C`, the inhibition in test [8] was more than 35%.
With `CC[C@H](C)[C@H](NC(=O)[C@H](CCCNC(=N)N)NC(C)=O)C(=O)N[C@@H](CCCCNC(=O)Cc1ccc(/N=N/c2ccc(O)cc2)cc1)C(=O)N[C@@H](CCCNC(=N)N)C(=O)N[C@@H](Cc1ccc(O)cc1)C(N)=O` (Ac-RIK(X5)RY-NH2), in test [9], the IC50 was determined as 7 nM.
With `C[C@H](NC(=O)CNC(=O)CNC(=O)[C@H]1CC[C@H](NC(=S)Nc2ccc(-c3c4ccc(=O)cc-4oc4cc(O)ccc34)c(C(=O)O)c2)CC1)C(=O)N[C@@H](CCCCNC(=O)CCc1ccc(/N=N/c2ccc(N(C)C)cc2)cc1)C(=O)N[C@@H](CCCNC(=N)N)C(=O)N[C@@H](Cc1c[nH]cn1)C(=O)N[C@@H](CCCNC(=N)N)C(N)=O`, the fold change (FC) was 10.9 in [1]; 4.72 in test [2]; 5.45 in test [3]; 0.92 in test [4]; 1.03 in [5]; 1.05 in test [6]. The fold change (FC) in test [7] stood at 1.01.
In the case of `C[C@H](NC(=O)CNC(=O)CNC(=O)[C@H](CCCCN)NC(=O)[C@H]1CC[C@H](NC(=S)Nc2ccc(-c3c4ccc(=O)cc-4oc4cc(O)ccc34)c(C(=O)O)c2)CC1)C(=O)N[C@@H](CCCCNC(=O)CCCc1ccc(/N=N/c2ccc(N(C)C)cc2)cc1)C(=O)N[C@@H](CCCNC(=N)N)C(=O)N[C@@H](Cc1c[nH]cn1)C(=O)N[C@@H](CCCNC(=N)N)C(=O)N[C@@H](CCCCN)C(N)=O`, the fold change (FC) in test [1] was 14.2; in test [2] it was 12; in test [4], 1.11; in test [5], 1.06; in [6], 2.21; in [7], 1. The Activity entry in [10] was “Dose-dependent effect”. Besides, in [11], the outcome was Active.

In general, inhibition refers to the change of the read-out against control, counted positive when it falls. In general, IC50 refers to the concentration that inhibits the measured activity by half.
